# The list is not random: actives were taken first. Their share in the collection is about 1.7%.
# RanGTP-Imp inh: disruptors of Ran-importin-beta complex formation – biochemical, FRET, CFP-Ran, YFP-importin-beta, homogeneous, primary screen; inhibition, % (test concentration not listed); AID 2216; 1.1% of 300,000 active; cell-free CFP-Ran/YFP-importin-beta FRET ratio;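 active means more than half of the replicate wells show a fall in the fluorescence ratio signal beyond about 16%, limit read from the data, passing the limit was not always enough; inconclusive means exactly half of the replicate wells pass the set limit; inactive means fewer than half of replicates pass the limit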
# Runt-SMMHC FRET: blocks binding of human RUNX1 Runt domain to CBFb-SMMHC. Q01196+Q13951. Cerulean-Runt/Venus-CBFb-SMMHC FRET ratio 530/480, 1 h. inhibition, % at 20 µM. 0.74% of 220,000 active;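 active means mean inhibition across duplicate retests at 20 µM reaching about 50%, limit read from the data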;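 further: inhibitors lower the FRET ratio by blocking Runt binding to CBFb-SMMHC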
# Target sequence (Q01196 whole entry, looked up, the tested form may be a part): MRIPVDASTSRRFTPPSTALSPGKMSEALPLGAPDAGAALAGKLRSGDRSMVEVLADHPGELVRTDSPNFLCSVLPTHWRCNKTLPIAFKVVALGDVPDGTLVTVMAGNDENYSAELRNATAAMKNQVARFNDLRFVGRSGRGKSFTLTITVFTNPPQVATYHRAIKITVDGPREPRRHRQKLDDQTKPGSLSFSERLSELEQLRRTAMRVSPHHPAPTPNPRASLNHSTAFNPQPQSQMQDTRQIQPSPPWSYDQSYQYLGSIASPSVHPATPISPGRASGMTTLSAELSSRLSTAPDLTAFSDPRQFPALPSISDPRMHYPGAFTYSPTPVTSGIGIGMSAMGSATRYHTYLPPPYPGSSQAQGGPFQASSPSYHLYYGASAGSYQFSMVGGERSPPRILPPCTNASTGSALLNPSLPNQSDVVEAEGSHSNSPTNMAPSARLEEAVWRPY
# Target sequence (Q13951 whole entry, looked up, the tested form may be a part): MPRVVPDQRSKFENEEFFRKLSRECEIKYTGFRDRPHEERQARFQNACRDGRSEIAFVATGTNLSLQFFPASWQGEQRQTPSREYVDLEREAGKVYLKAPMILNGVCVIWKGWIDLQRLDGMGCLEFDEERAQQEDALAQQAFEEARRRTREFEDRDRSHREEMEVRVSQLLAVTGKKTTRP
# Rce1 inh: yeast Ras-converting enzyme inhibition; Q03530; yeast membranes, quenched prenylated peptide cleavage fluorescence; calls only; 0.27% of 290,000 active; AID 2563;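 active means fall in fluorescence gain of 50% or more versus controls, with final raw signal at or below 3038400; inconclusive means same 50% fall but final raw signal above 3038400; inactive means fall in fluorescence gain under 50%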
# Runt-CBFb FRET: blocks binding of human RUNX1 Runt domain to CBFb; Q01196+Q13951; Cerulean-Runt/Venus-CBFb FRET ratio 530/480, 1 h; inhibition, % at 20 µM; 0.46% of 220,000 active; AID 1496;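 active means inhibition over about 50% at 20 µM in the single-dose screen, limit read from the data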
#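 Doses: 20 µM compound in 1% DMSO | Material: Cerulean-labeled Runt domain protein | Amount: Each fluorescent fusion protein 100 nM | Schedule: Two 1 h room-temperature incubations shielded from light | Measured by: FRET fluorescence | Evaluation: Loss of energy transfer signal | Controls: Unlabeled CBFb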
# Vif inh: blocks HIV Vif function; HEK293T cells, Vif self-association by quenched fluorescence, imaging, 24 h; inhibition, % at 7.49 µM; AID 602346; 0.35% of 340,000 active; in the data active means inhibition above about 50%, passing the limit was not always enough; inconclusive means no clear call, values can overlap the other calls; inactive means below about 31%
# Numbers stand for hits; i = inactive; ? = inconclusive; nt = no result given; + = active, no number.
SMILES,RanGTP-Imp inh,Runt-SMMHC FRET,Rce1 inh,Runt-CBFb FRET,Vif inh
COc1cc(/C=N/OCC(=O)Nc2cc(C)cc(C)c2)ccc1OCc1ccc(Cl)cc1,25.5,i,i,i,i
COCCn1c(C)cc2c(c1=O)C(c1ccco1)C(C#N)=C(N)O2 (stereo unspecified),i,117,i,112,i
CCN(CC)S(=O)(=O)c1ccc(C(=O)OC2CCCCC2CN(C)C)cc1 (stereo unspecified),25.9,i,i,i,i
OCCN(CCO)c1ccc2ccccc2c1,i,i,+,i,i
CCc1nc2ccc(C(=O)NCCN3CCNC3=O)cn2c1N(C)CCC(C)C,nt,nt,nt,nt,i
Cc1cc(N2C(=O)C(O)=C(C(=O)c3cc4ccccc4o3)C2c2cccs2)no1 (stereo unspecified),42,nt,i,nt,i
CCc1ccc(NC(=O)COC(=O)c2ccc(Cl)c(S(=O)(=O)N3CCCCCC3)c2)cc1,i,i,i,i,i
CCc1c(C)nc2c(Br)cccc2c1SCCC#N,28.8,i,i,i,i
CCCCc1nc2cc(C(=O)N3CCCC(COC)C3)ccc2o1 (stereo unspecified),i,nt,i,nt,i
Cc1ccc(NC(=C(C#N)C#N)c2ccccc2)cc1,nt,nt,nt,nt,i
Cc1cc(C)c(OCC(=O)Nc2ccc3c(c2)OCO3)cc1C,i,i,i,i,67
Cc1ccc(S(=O)(=O)Nc2ccc(Cl)cn2)cc1C,i,nt,nt,nt,i
CC1CCCN(S(=O)(=O)c2ccc(C(=O)Nc3sc4c(c3C(N)=O)CCN(C)C4)cc2)C1 (stereo unspecified),29,nt,i,nt,i
Cc1cccn2c(=O)c3cc(C(=O)NCCCN4CCOCC4)n(C)c3nc12,nt,i,nt,i,nt
CSCCC(NC(=O)COc1ccccc1)C(=O)N1CCCC(C)C1 (stereo unspecified),i,nt,i,nt,i
COc1ccc(C2=CC3=C(Br)C(=O)C(C)(OC(=O)C4CCCC4)C(=O)C3=CO2)cc1 (stereo unspecified),i,i,i,63.6,i
CCCCn1c(N)c(N(CC)C(=O)c2cc(CC)c(C)s2)c(=O)[nH]c1=O,i,nt,i,nt,55
CN1/C(=C/c2cccc[n+]2C)Sc2ccccc21,i,nt,i,nt,118
CC(=NNc1nc2ccccc2s1)c1ncccn1,nt,nt,nt,nt,i
Cc1ccc(/C=C2/C(=O)N=C(N)N2C)s1,i,i,i,i,i
Cc1cc(NC(=O)CCC(=O)N(CCC(C)C)C(C(=O)NCC2CCCO2)c2ccccc2C)no1 (stereo unspecified),i,nt,i,nt,i
Cc1ccc(S(=O)(=O)Nc2nc3ccccc3nc2Nc2cccc(S(=O)(=O)N3CCCC3)c2)cc1,30,90,i,i,i
Cc1ccccc1NC(=O)OCc1ccccc1,i,nt,i,nt,i
C=CCn1c(=O)c2c(nc3n2CCN3c2cccc(Cl)c2C)n(C)c1=O,i,i,i,i,i
COc1cc(NC(=O)COc2ccccc2)ccc1NC(=O)c1ccco1,?,nt,nt,nt,66
SMILES,RanGTP-Imp inh,Runt-SMMHC FRET,Rce1 inh,Runt-CBFb FRET,Vif inh
CC1CC2OC(=O)C3(C)CCCC(C)(C23)C1(O)CCc1ccoc1 (stereo unspecified),i,i,i,i,i
COc1cc(C2c3cc4c(cc3OC(NNC(N)=O)C2C)OCO4)cc(OC)c1OC (stereo unspecified),nt,nt,nt,nt,i
CCCCn1c(NS(=O)(=O)c2ccccc2)c(S(=O)(=O)c2ccc(C)cc2)c2nc3ccccc3nc21,51,53,i,i,i
CCOC(=O)C1=C(O)/C(=C/c2cn(CC(=O)NCC3CCCO3)c3ccccc23)SC1=Nc1ccc(C)cc1 (stereo unspecified),nt,nt,nt,nt,94.1
CCn1c(COc2cccc(OC)c2)nnc1SCC(=O)NC1CCCC1,i,nt,i,nt,50.9
Cc1ccc(C(O)c2ncc(-c3cccc4ccccc34)[nH]2)c(C)c1 (stereo unspecified),nt,nt,nt,nt,i
CCn1nc(NC(=O)C(C)C)c2cc3cccc(C)c3nc21,48,nt,i,nt,i
CCOCCCn1c(=N)c(S(=O)(=O)c2ccccc2)cc2c(=O)n3cc(C)ccc3nc21,160.0,nt,i,nt,i
COCCNC(=O)c1c(N)n(CCC2=CCCCC2)c2nc3ccccc3nc12,68,58,i,i,i
O=C1c2cccc3c(N4CCCCC4)ccc(c23)C(=O)N1c1ccc(O)cc1,nt,i,i,i,112.5
Cc1ccc(SCc2c(C(=O)N/N=C/c3ccc4c(c3)OCO4)nnn2-c2nonc2N)cc1,i,nt,i,nt,i
CCN1C(=O)/C(=C/c2ccc(N3CCCC3)cc2)NC1=S,i,i,i,i,61
CCCCn1c(CNC(C)=O)nc2ccccc21,i,i,i,i,i
CN1CCc2c(sc(/N=C/c3ccco3)c2C(N)=O)C1,i,62,i,106,nt
COc1cc(OC)c2c(=O)c(OC)c(-c3ccc(OC)c(OC)c3)oc2c1,i,61.0,i,i,i
Cc1cc(C)n2cc(CSc3nncn3C)nc2n1,i,i,+,i,i
Cc1ccc(SCC(=O)NC(=O)c2ccccc2Br)c(C)c1,nt,nt,nt,nt,i
O=C(CCc1ccc(S(=O)(=O)N2CCOCC2)cc1)Nc1nccs1,i,i,i,104,i
O=C(Nc1ccc2c(c1)nc1n2CCOC1)c1ccccc1,i,i,i,i,58
Nc1cc(C(F)(F)F)cc2c1SCC(=O)N2,i,i,i,i,i
CCOC(=O)c1c(/N=C/c2ccc(O)cc2O)sc2c1CCC2,i,56,i,i,nt
CC(=O)c1c(N2CCN(Cc3ccccc3)CC2)nc(=S)n(-c2ccccc2)c1C,85,98,i,i,i
O=C(Cc1nc2ccccc2s1)c1ccc(O)cc1O,i,114,i,i,nt
COc1ccccc1CNc1nc(NCc2ccccc2SC)c2sccc2n1,nt,nt,nt,nt,i
CN(C)c1ncnc2c1ncn2[C@H]1CN(Cc2cccs2)C[C@@H](CO)O1,nt,nt,nt,nt,i
SMILES,RanGTP-Imp inh,Runt-SMMHC FRET,Rce1 inh,Runt-CBFb FRET,Vif inh
CCn1cc(/C=C(\NC(=O)c2ccccc2)C(=O)N2CCOCC2)c2ccccc21,i,nt,+,nt,i
CCOCCCn1c(=NC(=O)c2cccs2)c(C#N)cc2c(=O)n3ccccc3nc21,105,81,i,86,i
CCCN1C(=O)/C(=C/c2ccc(N3CCOCC3)cc2)NC1=S,i,i,i,nt,i
CC(C)CC(=O)Nc1sc2c(c1C#N)CC(C)(C)NC2(C)C,i,i,i,i,56
Cc1cc(C)n2cc(CSc3nnnn3C)nc2n1,i,i,i,i,i
O=c1c(Br)ccc(Br)cc1Br,nt,nt,nt,nt,168
CN1CCN(CC(=O)NC2CCCCC2)CC1,i,i,i,i,92

# High-throughput results as filed in PubChem.
